Calls of active or inactive are those of the source. No cut-off for these calls is given here.
Legend:
[1] = Displacement of [3H]-cytisine from alpha4beta2* nAChR in Wistar rat cerebral cortex membranes after 75 mins; assay type: cell membranes
[2] = molecular target: Neuronal acetylcholine receptor subunit alpha-7 (Rattus norvegicus) (UniProt Q05941); assay: Displacement of [3H]-methyllycaconitine from alpha7* nAChR in rat brain P2 membranes at 1 uM after 2.5 hrs by liquid scintillation spectrometry relative to control; assay type: cell membranes
Sequence of Neuronal acetylcholine receptor subunit alpha-7 (Rattus norvegicus) (Q05941 whole entry): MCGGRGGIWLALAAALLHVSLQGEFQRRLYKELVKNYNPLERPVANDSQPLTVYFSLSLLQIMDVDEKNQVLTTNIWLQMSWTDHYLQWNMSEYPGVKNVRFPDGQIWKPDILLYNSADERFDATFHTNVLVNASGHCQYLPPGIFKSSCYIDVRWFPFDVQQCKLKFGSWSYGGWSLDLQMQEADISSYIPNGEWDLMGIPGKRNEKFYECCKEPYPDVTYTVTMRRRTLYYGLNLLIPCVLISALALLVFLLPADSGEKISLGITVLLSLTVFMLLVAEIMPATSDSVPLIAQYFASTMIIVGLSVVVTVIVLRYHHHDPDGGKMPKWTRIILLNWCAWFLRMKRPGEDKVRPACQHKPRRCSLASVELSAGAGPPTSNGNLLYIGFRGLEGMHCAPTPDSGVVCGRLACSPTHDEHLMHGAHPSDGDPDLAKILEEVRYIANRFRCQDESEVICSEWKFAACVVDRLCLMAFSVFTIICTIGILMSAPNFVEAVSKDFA
Outline: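 [3H]-Methyllycaconitine binding on rat brain minus cortex, striatum and cerebellum […]. Percent inhibition measured at 1 μM compound. Four independent experiments in duplicate.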

[3] = molecular target: T1, Neuronal acetylcholine receptor subunit alpha-7 (Rattus norvegicus, UniProt Q05941); assay: Displacement of [3H]-methyllycaconitine from alpha7* nAChR in rat brain P2 membranes after 2.5 hrs by liquid scintillation spectrometry; assay type: cell membranes
T1 sequence (Q05941 whole entry): as above

Rattus norvegicus = species on record: Rattus norvegicus; assay: Selectivity ratio of Ki for alpha7* nAChR in rat brain P2 membranes to Ki for alpha4beta2* nAChR in Wistar rat cerebral cortex membranes; assay type: cell membranes
[4] = (§1) Agonist activity at nAChR in human SH-SY5Y cells assessed as increase in intracellular Ca2+ levels measured every 2 secs for 3 mins by Fluo4AM-fluorescent dye based assay; assay type: cell-based; conditions: 0.05 h
Outline: (§2)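 SH-SY5Y cells (native nAChRs) in DMEM/F12 with 10% FBS were plated at 5000-10000 cells/well and grown 48-72 h. Cells were loaded with Fluo-4 AM (1.824 μM) and probenecid (1.25 mM). Compound was added just before reading; fluorescence at ex/em 485/535 nm. Mean ± SEM of three independent experiments, each with 5-6 measurements.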

[5] = molecular target: Neuronal acetylcholine receptor subunit alpha-7 (Homo sapiens, UniProt P36544); assay: Agonist activity at human alpha7 nAChR expressed in mouse Neuro2a cells co-expressing chaperone NACHO assessed as increase in intracellular Ca2+ levels in presence of PNU120596 by calcium flux assay; assay type: cell-based
Sequence of Neuronal acetylcholine receptor subunit alpha-7 (Homo sapiens, UniProt P36544) (P36544 whole entry): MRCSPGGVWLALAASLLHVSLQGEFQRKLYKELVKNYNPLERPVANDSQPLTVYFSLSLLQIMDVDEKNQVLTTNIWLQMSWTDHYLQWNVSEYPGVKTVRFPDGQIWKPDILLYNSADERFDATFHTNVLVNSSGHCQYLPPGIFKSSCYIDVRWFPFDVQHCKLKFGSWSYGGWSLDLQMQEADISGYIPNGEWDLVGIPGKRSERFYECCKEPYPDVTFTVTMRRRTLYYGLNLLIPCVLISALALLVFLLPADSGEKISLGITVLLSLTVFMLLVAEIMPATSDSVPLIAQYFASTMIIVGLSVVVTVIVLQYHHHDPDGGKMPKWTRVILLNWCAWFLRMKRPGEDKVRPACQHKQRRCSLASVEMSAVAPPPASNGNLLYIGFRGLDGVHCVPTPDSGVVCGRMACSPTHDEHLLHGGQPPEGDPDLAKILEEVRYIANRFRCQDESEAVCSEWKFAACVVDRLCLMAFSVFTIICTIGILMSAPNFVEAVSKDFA

[6] = molecular target: T1, Neuronal acetylcholine receptor subunit alpha-7; assay: Agonist activity at rat alpha7 nAChR expressed in Xenopus laevis oocytes after 4 to 5 days at -60 mV holding potential by […] assay; assay type: cell-based
Outline: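 Two-electrode voltage clamp on defolliculated stage V-VI Xenopus laevis oocytes (collagenase 2 mg/mL, 2 h, 21-24 °C, Ca2+-free Barth's, pH 7.6). Oocytes were injected with 9.2 ng cRNA of human α3+β2 (1:1) or rat α7 plus chaperone NACHO (2:1). Agonist applications were separated by 5 min washout in normal frog Ringer's.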

SH-SY5Y = assay: as §1; assay type: cell-based; outline: as §2

| Compound | Ki [1] [nM] | inhibition [2] [%] | Ki [3] [nM] | Ratio Ki (Rattus norvegicus) | EC50 [4] [nM] | EC50 [5] [nM] | EC50 [6] [nM] | Activity (SH-SY5Y) |
| --- | --- | --- | --- | --- | --- | --- | --- | --- |
| CN(C)[C@@H]1[C@@H]2CC[C@@H](C2)[C@H]1c1cccnc1 | 59 | 8 | > 1000 | > 17 |  |  |  |  |
| CN(C)[C@@H]1[C@H]2CC[C@H](C2)[C@H]1c1cccnc1 | 554 | 6 | > 1000 | > 2 |  |  |  |  |
| N[C@@H]1[C@H]2CC[C@H](C2)[C@H]1c1ccc(Cl)nc1 | 28 |  | 227 |  |  |  |  |  |
| CN1CCC[C@H]1c1cccnc1 [NICOTINE] | 2.31 |  |  |  | 22500 |  |  |  |
| CN(C)[C@@H]1[C@H]2CC[C@H](C2)[C@H]1c1ccc(Cl)nc1 | 294 | 18 | > 1000 |  |  |  |  |  |
| N[C@@H]1[C@@H]2CC[C@@H](C2)[C@H]1c1ccc(Cl)nc1 | 1.31 |  | 10.5 |  | 220 | 24 | 2710 |  |
| CN(C)[C@@H]1[C@@H]2CC[C@@H](C2)[C@H]1c1ccc(Cl)nc1 | 43 | 33 | > 1000 |  |  | 6450 | > 10000 | inactive |
| N[C@@H]1[C@H]2CC[C@H](C2)[C@H]1c1cccnc1 | 166 | 30 | > 1000 |  |  |  |  |  |
| CN[C@@H]1[C@H]2CC[C@H](C2)[C@H]1c1cccnc1 | 206 | 15 | > 1000 |  |  |  |  |  |
| CN[C@@H]1[C@@H]2CC[C@@H](C2)[C@H]1c1ccc(Cl)nc1 | 3.12 |  | 116 | 37 |  |  |  |  |
| N[C@@H]1[C@@H]2CC[C@@H](C2)[C@H]1c1cccnc1 | 2.11 |  | 46 |  | 1920 | 48 | 5980 |  |
| CN[C@@H]1[C@@H]2CC[C@@H](C2)[C@H]1c1cccnc1 | 10.2 |  | 352 |  |  | 2290 | > 10000 | inactive |

— ChEMBL document CHEMBL4411326 (J Med Chem, 2019)
